One may read the Ki as the dissociation constant of the complex between target and ligand, obtained from inhibition or displacement. Higher therefore signals lower affinity. What is called Km is the substrate concentration at which the rate is half of its maximum.

From ChEMBL document CHEMBL1121382, “Inhibitors of polyamine biosynthesis. 8. Irreversible inhibition of mammalian S-adenosyl-L-methionine decarboxylase by substrate analogues” (J Med Chem, 1980) come the findings set out here.

Data set [1] addresses T1, S-adenosylmethionine decarboxylase proenzyme (Rattus norvegicus) (UniProt P17708).
T1 sequence (whole entry): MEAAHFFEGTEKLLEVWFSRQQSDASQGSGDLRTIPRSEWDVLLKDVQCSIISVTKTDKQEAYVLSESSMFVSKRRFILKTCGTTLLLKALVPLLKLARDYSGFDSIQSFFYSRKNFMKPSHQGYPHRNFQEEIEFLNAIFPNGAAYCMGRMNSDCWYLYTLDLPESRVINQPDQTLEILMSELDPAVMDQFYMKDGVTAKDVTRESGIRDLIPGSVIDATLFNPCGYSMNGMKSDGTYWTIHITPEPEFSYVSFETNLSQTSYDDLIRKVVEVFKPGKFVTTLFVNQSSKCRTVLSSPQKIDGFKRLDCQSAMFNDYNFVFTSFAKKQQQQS
The data set is described as follows: Tested for S-adenosyl-L-methionine decarboxylase activity recovered after 40 min of 0.4 mM compound in incubation media. Type of data set: functional. A digest of the protocol: (§1)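 Rat liver enzyme (105000g supernatant from livers of male Sprague-Dawley rats, ammonium sulfate 35–65% cut, methylglyoxal bis(guanylhydrazone)-Sepharose eluate) preincubated at 37 °C, pH 7.0, with 0.3 mg BSA, inhibitor 0, 0.2 or 0.4 mM, ±1.0 mM sodium cyanoborohydride. Aliquots taken at 0, 40, 80 min; activity assayed at 0.2 mM substrate; expressed as % of no-addition control.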

Data set [2] deals with T1, S-adenosylmethionine decarboxylase proenzyme (Rattus norvegicus). The data set is described as follows: Tested for S-adenosyl-L-methionine decarboxylase activity recovered after 80 min of 0.4 mM compound in incubation media. Type of data set: functional. In a few lines: as §1
Data set [3] has as its target T2, S-adenosylmethionine decarboxylase proenzyme (Rattus norvegicus, UniProt P17708).
T2 sequence (P17708 whole entry): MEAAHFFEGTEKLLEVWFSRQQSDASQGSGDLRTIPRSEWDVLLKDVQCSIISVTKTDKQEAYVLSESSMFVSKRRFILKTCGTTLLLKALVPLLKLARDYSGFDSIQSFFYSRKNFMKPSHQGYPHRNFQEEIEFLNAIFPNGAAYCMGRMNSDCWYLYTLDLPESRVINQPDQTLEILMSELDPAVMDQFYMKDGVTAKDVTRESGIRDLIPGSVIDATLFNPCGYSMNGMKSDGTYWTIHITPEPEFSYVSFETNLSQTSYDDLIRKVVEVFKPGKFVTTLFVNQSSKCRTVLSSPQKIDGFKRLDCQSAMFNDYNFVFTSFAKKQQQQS
The data set is described as follows: Tested for inhibition against S-adenosyl-L-methionine decarboxylase from rat liver. In a few lines:
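Partially purified rat liver enzyme; 0.1 M sodium phosphate pH 7.0, 2.5 mM DTT, 2.5 mM putrescine; S-[1-14C]adenosyl-L-methionine at 2.0 × 10⁻⁶ to 1.60 × 10⁻⁴ M; inhibitor 6.25 × 10⁻⁵, 1.25 × 10⁻⁴, 2.50 × 10⁻⁴ M; 30 min, 37 °C; released 14CO2 trapped in ethanolamine and counted, blank-corrected; apparent Ki from short incubations.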

The target of data set [4] is T1, S-adenosylmethionine decarboxylase proenzyme (Rattus norvegicus). Nature of the data set: Tested for S-adenosyl-L-methionine decarboxylase activity recovered after 80 min of 0.2 mM compound in incubation media. Type of data set: functional. A digest of the protocol: as §1
The target is the same in data set [5]. The data set is described as follows: Tested for S-adenosyl-L-methionine decarboxylase activity recovered after 40 min of 0.2 mM + 1 mM NaBH3CN compound in incubation media. Type of data set: functional. In a few lines: as §1
Data set [6] has the same target. The data set is described as follows: Tested for S-adenosyl-L-methionine decarboxylase activity recovered after 40 min of 0.2 mM compound in incubation media. Type of data set: functional. In a few lines: as §1
Data set [7] has the same target. The data set is described as follows: Tested for S-adenosyl-L-methionine decarboxylase activity recovered after 80 min of 0.4 mM compound in incubation media.
The target is the same in data set [8]. Nature of the data set: Tested for S-adenosyl-L-methionine decarboxylase activity recovered after 40 min of 0.2 nM compound in incubation media. The class given is functional. To be noted: in the assay text read “0.2 mM” for “0.2 nM”. In a few lines: (§2)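 Partially purified rat liver AdoMetDC (ammonium sulfate, then MGBG-Sepharose) preincubated at 37 °C, pH 7.0, with BSA and 0.2 mM inhibitor, no reductant. Aliquots removed at 40 or 80 min, then assayed 30 min at 37 °C in phosphate pH 7.0 with 2.5 mM putrescine, DTT and 0.2 mM [1-14C]AdoMet. Released 14CO2 trapped and counted; activity given as % of buffer-only control at the same time.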

The target is the same in data set [9]. The data set is described as follows: Tested for S-adenosyl-L-methionine decarboxylase activity recovered after 80 min of 0.2 nM compound in incubation media. The class given is functional. To be noted: in the assay text read “0.2 mM” for “0.2 nM”. In a few lines:
as §2

For data set [10] the target is unchanged. The data set is described as follows: Tested for S-adenosyl-L-methionine decarboxylase activity recovered after 40 min of 0.2 mM + 1 mM NaBH3CN compound in incubation media.
Data set [11] has the same target. The data set is described as follows: Tested for S-adenosyl-L-methionine decarboxylase activity recovered after 40 min of 0.4 mM compound in incubation media.
Substrate in data set [12]: C[S+](CC[C@H](N)C(=O)[O-])C[C@H]1O[C@@H](n2cnc3c(N)ncnc32)[C@H](O)[C@@H]1O

`C[S+](CCC(C)(N)C(=O)O)C[C@H]1O[C@@H](n2cnc3c(N)ncnc32)[C@H](O)[C@@H]1O` (some centres undefined): the Activity amounted to 77% in [1]; 62% in [2]; 81% in data set [4]; 50% in [5]; 89% in data set [6]. For the same molecule, in [3], the Ki turned out to be 180 µM.

In the case of `CN(CCCN)C[C@H]1O[C@@H](n2cnc3c(N)ncnc32)[C@H](O)[C@@H]1O`, the Activity in [7] was 97%; in data set [8], 95%; in data set [9], 97%; in [10] it was 94%; in data set [11] it was 93%. For the same molecule, the affinity in [3] corresponds to a Ki of 110 µM.

For `CC(N)CC[S+](C)C[C@H]1O[C@@H](n2cnc3c(N)ncnc32)[C@H](O)[C@@H]1O` (some centres undefined), the Activity is 42% in data set [7]; 75% in data set [8]; 66% in data set [9]; 21% in data set [10]; 65% in data set [11]. In [3], affinity was put at a Ki of 120 µM.

B1: S-adenosylmethionine decarboxylase proenzyme (Rattus norvegicus), P17708 (protein)
chain: MEAAHFFEGTEKLLEVWFSRQQSDASQGSGDLRTIPRSEWDVLLKDVQCSIISVTKTDKQEAYVLSESSMFVSKRRFILKTCGTTLLLKALVPLLKLARDYSGFDSIQSFFYSRKNFMKPSHQGYPHRNFQEEIEFLNAIFPNGAAYCMGRMNSDCWYLYTLDLPESRVINQPDQTLEILMSELDPAVMDQFYMKDGVTAKDVTRESGIRDLIPGSVIDATLFNPCGYSMNGMKSDGTYWTIHITPEPEFSYVSFETNLSQTSYDDLIRKVVEVFKPGKFVTTLFVNQSSKCRTVLSSPQKIDGFKRLDCQSAMFNDYNFVFTSFAKKQQQQS
Turning to B1, the Km in [12] was found to be 51.4 µM.
